Results on seven compounds are retold here after ChEMBL document CHEMBL3600318, “Chemical synthesis of tetracyclic terpenes and evaluation of antagonistic activity on endothelin-A receptors and voltage-gated calcium channels” (Bioorg Med Chem, 2015).

The nature of assay [1]: (§1) Antagonist activity at endothelin A receptor in Mongolian gerbil spiral modiolar artery assessed as inhibition of ET-1-induced vasoconstriction at 0.1 to 1 uM […] followed by compound washout and again ET-1 addition by video microscopic analysis. Type of assay: tissue-based, Meriones unguiculatus.
The species named for a further assay is Meriones unguiculatus. The description is as §1. Type of assay: tissue-based.
The target of assay [2] is T1, Endothelin-1 receptor (Rattus norvegicus, UniProt P26684).
T1 sequence (P26684 whole entry): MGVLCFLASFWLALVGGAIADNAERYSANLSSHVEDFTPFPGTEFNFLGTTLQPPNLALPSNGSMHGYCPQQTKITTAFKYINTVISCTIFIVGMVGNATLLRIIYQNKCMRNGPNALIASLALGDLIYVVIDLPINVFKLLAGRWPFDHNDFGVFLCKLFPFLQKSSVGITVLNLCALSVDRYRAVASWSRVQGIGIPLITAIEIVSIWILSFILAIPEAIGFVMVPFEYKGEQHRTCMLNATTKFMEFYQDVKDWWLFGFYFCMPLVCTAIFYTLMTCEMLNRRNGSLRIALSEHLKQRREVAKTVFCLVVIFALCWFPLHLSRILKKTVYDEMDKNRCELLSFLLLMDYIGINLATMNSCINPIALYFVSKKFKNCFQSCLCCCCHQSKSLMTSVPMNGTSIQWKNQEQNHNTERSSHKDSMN
Nature of the assay: Antagonist activity at endothelin A receptor in rat A7r5 cells assessed as inhibition of ET-1-induced increase in cytosolic free Ca2+ level treated 1 min prior to ET-1 addition by fura-2 dye-based spectrofluorometric analysis. Type of assay: functional, cell-based.

The target of assay [3] is T1, Endothelin-1 receptor. Put plainly: Antagonist activity at endothelin A receptor in Wistar rat thoracic aorta strips assessed as inhibition of ET1-induced vasoconstriction preincubated for 5 mins followed by ET1 addition.
The target of assay [4] is Voltage-dependent T-type calcium channel subunit alpha-1H (Mus musculus) (UniProt O88427). Nature of the assay: Inhibition of Cav3.2 T-type channel in C57/BC6 mouse DRG neurons assessed as inhibition of low-voltage activated Ca2+ currents by patch clamp method. Summed up: (§2)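 Whole-cell voltage clamp at about 21 °C on large acutely dissociated DRG neurons from 1-2-month C57/BC6 mice, used within 2 days. Holding potential -90 mV, 100-ms steps in 10 mV increments every 2 s, giving low- and high-voltage-activated Ca2+ currents. Bath-applied compound 0.1–3 µM, vehicle 0.1% DMSO. IC50 from a logistic fit, mean ± SEM, n = 4 per point.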
Chain of Voltage-dependent T-type calcium channel subunit alpha-1H (Mus musculus) (O88427 whole entry): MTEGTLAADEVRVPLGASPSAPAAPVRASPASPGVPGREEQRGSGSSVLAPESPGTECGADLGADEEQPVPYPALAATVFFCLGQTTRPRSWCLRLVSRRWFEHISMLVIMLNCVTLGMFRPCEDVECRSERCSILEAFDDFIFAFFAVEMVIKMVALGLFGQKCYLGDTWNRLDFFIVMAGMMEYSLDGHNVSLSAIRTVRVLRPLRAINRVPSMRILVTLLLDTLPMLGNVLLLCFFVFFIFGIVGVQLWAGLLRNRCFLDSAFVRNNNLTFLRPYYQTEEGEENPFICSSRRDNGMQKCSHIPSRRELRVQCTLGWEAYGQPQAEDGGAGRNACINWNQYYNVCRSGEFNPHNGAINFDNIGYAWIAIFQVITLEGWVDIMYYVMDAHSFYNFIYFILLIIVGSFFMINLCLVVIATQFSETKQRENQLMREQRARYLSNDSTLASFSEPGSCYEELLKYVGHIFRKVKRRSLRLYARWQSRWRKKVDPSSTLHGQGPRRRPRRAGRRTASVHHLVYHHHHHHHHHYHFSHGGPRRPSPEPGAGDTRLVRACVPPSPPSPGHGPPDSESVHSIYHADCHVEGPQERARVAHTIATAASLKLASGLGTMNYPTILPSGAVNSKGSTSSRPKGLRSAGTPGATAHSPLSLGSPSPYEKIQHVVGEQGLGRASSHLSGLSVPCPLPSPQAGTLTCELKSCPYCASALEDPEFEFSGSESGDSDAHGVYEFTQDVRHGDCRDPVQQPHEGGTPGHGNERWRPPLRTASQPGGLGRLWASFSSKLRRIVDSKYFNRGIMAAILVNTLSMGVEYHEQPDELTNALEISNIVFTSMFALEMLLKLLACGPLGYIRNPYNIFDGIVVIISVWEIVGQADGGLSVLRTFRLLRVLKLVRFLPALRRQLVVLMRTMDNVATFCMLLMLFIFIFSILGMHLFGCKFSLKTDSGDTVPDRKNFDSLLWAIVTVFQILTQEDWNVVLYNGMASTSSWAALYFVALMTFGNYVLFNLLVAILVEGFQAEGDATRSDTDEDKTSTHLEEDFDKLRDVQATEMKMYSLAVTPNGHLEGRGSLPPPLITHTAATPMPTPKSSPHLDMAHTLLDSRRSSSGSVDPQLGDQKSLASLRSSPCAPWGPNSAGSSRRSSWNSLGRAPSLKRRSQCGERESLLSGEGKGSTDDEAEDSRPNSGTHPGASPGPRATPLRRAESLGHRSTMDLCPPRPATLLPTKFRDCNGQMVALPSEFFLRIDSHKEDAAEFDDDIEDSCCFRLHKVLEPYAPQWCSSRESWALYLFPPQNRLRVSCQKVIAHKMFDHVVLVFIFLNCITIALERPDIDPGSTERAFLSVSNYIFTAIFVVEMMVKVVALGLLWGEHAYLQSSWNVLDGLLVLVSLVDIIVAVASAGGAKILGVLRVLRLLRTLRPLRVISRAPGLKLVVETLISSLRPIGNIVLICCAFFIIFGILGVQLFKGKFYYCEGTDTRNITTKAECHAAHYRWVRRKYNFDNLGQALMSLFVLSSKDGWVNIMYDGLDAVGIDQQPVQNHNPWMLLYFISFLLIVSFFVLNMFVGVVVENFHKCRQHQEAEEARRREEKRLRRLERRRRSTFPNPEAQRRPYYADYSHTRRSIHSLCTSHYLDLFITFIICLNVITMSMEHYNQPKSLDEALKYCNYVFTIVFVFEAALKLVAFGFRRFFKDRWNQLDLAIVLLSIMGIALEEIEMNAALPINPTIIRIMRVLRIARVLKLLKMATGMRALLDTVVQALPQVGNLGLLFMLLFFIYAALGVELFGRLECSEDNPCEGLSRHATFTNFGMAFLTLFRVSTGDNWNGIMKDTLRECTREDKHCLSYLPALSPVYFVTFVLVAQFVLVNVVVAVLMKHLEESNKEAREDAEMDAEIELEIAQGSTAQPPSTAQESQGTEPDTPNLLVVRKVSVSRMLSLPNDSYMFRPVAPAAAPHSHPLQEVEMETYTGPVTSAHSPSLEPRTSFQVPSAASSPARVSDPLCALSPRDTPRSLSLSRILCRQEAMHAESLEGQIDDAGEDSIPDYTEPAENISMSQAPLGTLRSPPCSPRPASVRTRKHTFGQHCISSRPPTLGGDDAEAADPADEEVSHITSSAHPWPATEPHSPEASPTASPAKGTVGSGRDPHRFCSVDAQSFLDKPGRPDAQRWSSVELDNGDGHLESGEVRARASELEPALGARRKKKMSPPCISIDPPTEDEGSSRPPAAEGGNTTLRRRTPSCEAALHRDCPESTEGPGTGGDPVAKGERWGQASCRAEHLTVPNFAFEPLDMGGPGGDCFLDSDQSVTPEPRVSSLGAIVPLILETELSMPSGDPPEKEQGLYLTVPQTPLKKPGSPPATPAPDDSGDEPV
For orientation: The patch-clamp technique gives a direct electrical read-out from membranes.

The species entered for assay [5] is Mus musculus. Nature of the assay: Inhibition of L-type Ca2+ channel in C57/BC6 mouse DRG neurons assessed as inhibition of high-voltage activated Ca2+ currents by patch clamp method. Summed up: as §2
The species named for assay [6] is Mus musculus. Nature of the assay: Inhibition of voltage-gated sodium channel in C57/BC6 mouse DRG neurons assessed as inhibition of voltage activated Na+ currents at 0.1 to 0.3 uM by patch clamp method. The procedure, abridged:
(§3)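 Whole-cell voltage clamp at about 21 °C on acutely dissociated mouse DRG neurons. TTX-sensitive inward Na+ currents elicited by steps to 0 mV for 20 ms, outward K+ currents by steps to 70 mV for 300 ms, at 0.1 Hz; stable 30 min under control. Compound bath-applied, time course followed; vehicle 0.1% DMSO.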

The species entered for assay [7] is Mus musculus. Put plainly: Inhibition of voltage-gated potassium channel in C57/BC6 mouse DRG neurons assessed as inhibition of voltage activated […] currents at 0.1 to 0.3 uM by patch clamp method. Summed up: as §3
Assay [8] is filed under the species Mus musculus. Put plainly: Inhibition of voltage-gated sodium channel in C57/BC6 mouse DRG neurons assessed as inhibition of voltage activated Na+ currents at 3 uM by patch clamp method. The procedure, abridged:
as §3

Assay [9] is filed under the species Mus musculus. Put plainly: Inhibition of voltage-gated potassium channel in C57/BC6 mouse DRG neurons assessed as inhibition of voltage activated […] currents at 3 uM by patch clamp method. Summed up: as §3

Each structure is given as a SMILES string. The source made the active and inactive calls. No cut-off for these calls is given here.

As to `CC1(C)C(=O)CC[C@]2(C)[C@H]3CC[C@@H]4CCC(=O)C=C4[C@]3(C)CC[C@@H]12`, in [1], the pA2 (in general, a measure of antagonist potency on a negative log scale) was 6.7.
Regarding `CC1(C)CC[C@]2(C(=O)O)CC[C@]3(COC(=O)/C=C/c4ccc(O)c(O)c4)C(=CC[C@@H]4[C@@]5(C)CCC(=O)C(C)(C)[C@@H]5CC[C@]43C)[C@@H]2C1`, the pA2 in assay [1] was found to be 7.1. The A2 in the assay filed under Meriones unguiculatus is 85 nM. Also, the half-inhibitory concentration (IC50) (usually the concentration needed to halve the response being measured) at Endothelin-1 receptor [2] was found to be 11 nM. At Endothelin-1 receptor [3], the Ki (as a rule, the dissociation constant of the complex between target and ligand, obtained from inhibition or displacement) was determined as 66 nM.
For `CC1(C)[C@@H]2CC[C@]3(C)[C@H](CC[C@@H]4CC[C@@]5(O)C[C@]43C=N5)[C@@]2(C)CCC12OCCO2`, the pA2 in [1] amounted to 6.5.
Same read-out and setting: then `CC1(C)C(=O)CC[C@]2(C)[C@H]3CCc4ccc(OCCO)cc4[C@]3(C)CC[C@@H]12`, with 6.5.
Consider `CC1(C)C(=O)CC[C@]2(C)[C@H]3CC[C@@H]4CCC(=O)C[C@@]4(C#N)[C@]3(C)CC[C@@H]12`, for which the pA2 in [1] was 6.9. In addition, in the assay filed under Meriones unguiculatus, the A2 is 134 nM.
With `CC1(C)C(=O)CC[C@]2(C)[C@H]3CCc4ccc(O)cc4[C@]3(C)CC[C@@H]12`, the pA2 in assay [1] is 6.7.
Regarding `CC1(C)[C@@H]2CC[C@]3(C)[C@H](CC[C@@H]4CC=C(O[Si](C)(C)C(C)(C)C)C[C@]43C=N)[C@@]2(C)CCC12OCCO2` (single isomer, unassigned; (-)), in [1], the pA2 was 7. Further, the A2 in the assay listed under Meriones unguiculatus came out at 93 nM. Also, the inhibition result (in [4]; in the assay filed under Mus musculus [5]) was “Dose-dependent effect” in each case. For the same compound, the inhibition entry in the assay filed under Mus musculus [6] and in the assay filed under Mus musculus [7] was “inactive” each time. Besides, the inhibition entry in the assay filed under Mus musculus [8] and in the assay filed under Mus musculus [9] was “Active” throughout.
